In ChEMBL document CHEMBL1122595, “Stereochemical considerations and the antiinflammatory activity of 6-amino-6,7,8,9-tetrahydro-5H-benzocyclohepten-5-ols and related derivatives” (1984):

What was measured:
[1] = tested on: Rattus norvegicus; assay: Antiinflammatory activity in rats by using reverse passive Arthus reaction (RPAR) assay at dose level of 50 mg/Kg by peroral administration; type: functional
How it was run: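 Rats fasted 24 h before and during study, water ad libitum; groups of at least six dosed by gavage in methylcellulose 1 h before iv (penile vein) BSA 1 mg sensitization under light ether; 1 h later subplantar anti-BSA 0.1 mg in right hind paw. Paw volume by mercury plethysmograph immediately and 2 h postchallenge; percent inhibition vs MC controls, ANOVA (Duncan, Dunnett).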

[2] = species on record: Rattus norvegicus; assay: The relative potency was evaluated by considering the potency of indomethacin as 1; type: functional
How it was run: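 Rat reverse passive Arthus paw oedema (oral gavage in methylcellulose 1 h before iv BSA, subplantar anti-BSA 1 h later, plethysmograph change over 2 h); three to five dose points; ED50 and potency relative to indomethacin standard derived by linear regression.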

Row | Compound | Inhibitory response [1] | Relative potency [2]
1 | COc1ccc2c(c1)CCCC1NC(=O)OC21 (stereo unspecified) | 0% | 
2 | CC(C)Oc1ccc2c(c1)C(O)C(N)CCC2 (stereo in doubt; 4n) | 4% | 
3 | O=C1NC2CCCc3ccc(F)cc3C2O1 (stereo in doubt; 20i) | 78% | 0.03
4 | O=C1N[C@@H]2CCCc3cccnc3[C@@H]2O1 | 82% | 0.3
5 | COc1ccc2c(c1)CCCC(N)C2O (stereo unspecified) | 80% | 0.1
6 | CSc1ccc2c(c1)C(O)C(N)CCC2 (stereo in doubt; 4l) | 11% | 0.02
7 | O=C1NC2CCCc3cc(Cl)ccc3C2O1 (stereo in doubt; 19e) | 9% | 
8 | COc1cc2c(cc1SC)C(O)C(N)CCC2 (stereo in doubt; 4gg) | 29% | 
9 | COc1cc2c(cc1OC)C(O)C(N)CCC2.Cl (stereo in doubt; 4dd) | 93% | 0.2
10 | O=C1NC2CCCc3ccc(Cl)cc3C2O1 (stereo in doubt; 19i) | 9% | 
11 | COc1cc2c(cc1SC)C(O)C(N)CCC2 (stereo in doubt; 4ff) | 81% | 0.05
12 | Cl.NC1CCCc2ccccc2C1O (stereo in doubt; 4a) | 93% | 
13 | N[C@@H]1CCCc2cccnc2[C@@H]1O | 28% | 
14 | CC(C)c1ccc2c(c1)C1OC(=O)NC1CCC2 (stereo in doubt; 19h) | 7% | 
15 | COc1cc2c(cc1[S+](C)[O-])C(O)C(N)CCC2 (stereo in doubt; 4hh) | 8% | 
16 | NC[C@@H](O)c1ccccc1 | 21% | 
17 | NC1CCCc2ccc(Cl)cc2C1O (stereo in doubt; 4z) | 94% | 0.34
18 | CSc1ccc2c(c1)C(O)C(N)CCC2 (stereo in doubt; 4k) | 90% | 0.56
19 | CC(C)c1ccc2c(c1)C(O)C(N)CCC2 (stereo unspecified) | 100% | 0.12
20 | CS(=O)(=O)c1ccc2c(c1)C(O)C(N)CCC2 (stereo unspecified) | 5% | 

Row | Compound | Inhibitory response [1] | Relative potency [2]
21 | O=C1NC2CCCc3ccccc3C2O1 (stereo in doubt; 19a) | 77% | 
22 | Cl.NC1CCCc2ccc([N+](=O)[O-])cc2C1O (stereo unspecified) | 100% | 0.25
23 | COc1cc2c(cc1OC)C(O)C(N)CCC2.Cl (stereo in doubt; 4ee) | 13% | 0.03
24 | O=C1NC2CCCc3ccc(F)cc3C2O1 (stereo in doubt; 19j) | 19% | 
25 | COc1ccc2c(c1)C1OC(=O)NC1CCC2 (stereo in doubt; 19g) | 20% | 
26 | CC(C)Oc1ccc2c(c1)C(O)C(N)CCC2 (stereo in doubt; 4m) | 77% | 0.18
27 | O=C1NC2CCCc3cc(F)ccc3C2O1 (stereo in doubt; 19f) | 39% | 
28 | CC(C)c1ccc2c(c1)C1OC(=O)NC1CCC2 (stereo in doubt; 20g) | 37% | 
29 | NC1CCCc2ccc(Cl)cc2C1O (stereo in doubt; 4aa) | 44% | 
30 | CC(=O)Nc1ccc2c(c1)C(O)C(N)CCC2 (stereo unspecified) | 18% | 
31 | O=C1NC2CCCc3ccccc3C2O1 (stereo in doubt; 19b) | 24% | 
32 | COc1ccc2c(c1)C(O)C(N)CCC2 (stereo in doubt; 4j) | 13% | 0.02
33 | Cc1ccc2c(c1)CCCC1NC(=O)OC21 (stereo unspecified) | 28% | 
34 | NC[C@H]1c2ccccc2CCC[C@H]1O | 8% | 
35 | CC(C)(C)C(=O)OCOc1ccc2c(c1)C(O)C(N)CCC2 (stereo in doubt; 4q) | 16% | 
36 | NC[C@@H]1c2ccccc2CCC[C@H]1O | 0% | 
37 | Cc1ccc2c(c1)CCCC(N)C2O (stereo unspecified) | 93% | 0.05
38 | Cl.NC1CCCc2cc(F)ccc2C1O (stereo unspecified) | 100% | 0.18
39 | Cl.NC1CCCc2ccccc2C1O (stereo in doubt; 4b) | 98% | 0.15
40 | Cl.NC1CCCc2ccccc2C1O (stereo in doubt; 4c) | 11% | 0.02

Row | Compound | Inhibitory response [1] | Relative potency [2]
41 | NC1CCCc2ccc(F)cc2C1O (stereo unspecified) | 96% | 0.15
42 | CC(C)(C)C(=O)OCOc1ccc2c(c1)C(O)C(N)CCC2 (stereo in doubt; 4r) | 3% | 
43 | NC1CCCc2ccc(SCc3ccccc3)cc2C1O (stereo in doubt; 4w) | 31% | 
44 | COc1cc2c(cc1OC)C(O)C(N)CCCC2.Cl (stereo unspecified) | 0% | 
45 | O=C1NC2CCCc3cc(F)ccc3C2O1 (stereo in doubt; 20e) | 96% | 0.04
46 | C[S+]([O-])c1ccc2c(c1)C(O)C(N)CCC2 (stereo unspecified) | 7% | 
47 | O=C1NC2CCCc3ccc(Cl)cc3C2O1 (stereo in doubt; 20h) | 29% | 
48 | Cl.N[C@@H]1CCCc2cccnc2[C@@H]1O | 36% | 
49 | COc1ccc2c(c1)C(O)C(N)CCC2 (stereo in doubt; 4i) | 98% | 0.75
50 | NC1CCCc2cc(Cl)ccc2C1O (stereo unspecified) | 94% | 0.08
51 | O=C1NC2CCCc3cc(Cl)ccc3C2O1 (stereo in doubt; 20d) | 18% | 
52 | CC(C)Sc1ccc2c(c1)C(O)C(N)CCC2 (stereo unspecified) | 39% | 
53 | NC1CCCc2ccc(SCc3ccccc3)cc2C1O (stereo in doubt; 4v) | 99% | 
54 | COc1cc2c(cc1[S+](C)[O-])C(O)C(N)CCC2 (stereo in doubt; 4ii) | 0% | 
55 | O=C1NC2CCCc3ccccc3C2O1 (stereo in doubt; 20a) | 92% | 0.06
56 | Cl.N[C@@H]1CSCc2ccccc2[C@@H]1O | 2% | 
57 | COc1ccc2c(c1)C1OC(=O)NC1CCC2 (stereo in doubt; 20f) | 24% | 
58 | CSc1ccc2c(c1)CCCC(N)C2O (stereo unspecified) | 84% | 0.04
